This is an account of results in ChEMBL document CHEMBL4823260, “From High-Throughput Screening to Target Validation: Benzo[d]isothiazoles as Potent and Selective Agonists of Human Transient Receptor Potential Cation Channel Subfamily M Member 5 Possessing In Vivo Gastrointestinal Prokinetic Activity in Rodents” (J Med Chem, 2021).

In series [1] the target is T1, Transient receptor potential cation channel subfamily M member 5 (Homo sapiens, UniProt Q9NZQ8).
T1 sequence (Q9NZQ8 whole entry): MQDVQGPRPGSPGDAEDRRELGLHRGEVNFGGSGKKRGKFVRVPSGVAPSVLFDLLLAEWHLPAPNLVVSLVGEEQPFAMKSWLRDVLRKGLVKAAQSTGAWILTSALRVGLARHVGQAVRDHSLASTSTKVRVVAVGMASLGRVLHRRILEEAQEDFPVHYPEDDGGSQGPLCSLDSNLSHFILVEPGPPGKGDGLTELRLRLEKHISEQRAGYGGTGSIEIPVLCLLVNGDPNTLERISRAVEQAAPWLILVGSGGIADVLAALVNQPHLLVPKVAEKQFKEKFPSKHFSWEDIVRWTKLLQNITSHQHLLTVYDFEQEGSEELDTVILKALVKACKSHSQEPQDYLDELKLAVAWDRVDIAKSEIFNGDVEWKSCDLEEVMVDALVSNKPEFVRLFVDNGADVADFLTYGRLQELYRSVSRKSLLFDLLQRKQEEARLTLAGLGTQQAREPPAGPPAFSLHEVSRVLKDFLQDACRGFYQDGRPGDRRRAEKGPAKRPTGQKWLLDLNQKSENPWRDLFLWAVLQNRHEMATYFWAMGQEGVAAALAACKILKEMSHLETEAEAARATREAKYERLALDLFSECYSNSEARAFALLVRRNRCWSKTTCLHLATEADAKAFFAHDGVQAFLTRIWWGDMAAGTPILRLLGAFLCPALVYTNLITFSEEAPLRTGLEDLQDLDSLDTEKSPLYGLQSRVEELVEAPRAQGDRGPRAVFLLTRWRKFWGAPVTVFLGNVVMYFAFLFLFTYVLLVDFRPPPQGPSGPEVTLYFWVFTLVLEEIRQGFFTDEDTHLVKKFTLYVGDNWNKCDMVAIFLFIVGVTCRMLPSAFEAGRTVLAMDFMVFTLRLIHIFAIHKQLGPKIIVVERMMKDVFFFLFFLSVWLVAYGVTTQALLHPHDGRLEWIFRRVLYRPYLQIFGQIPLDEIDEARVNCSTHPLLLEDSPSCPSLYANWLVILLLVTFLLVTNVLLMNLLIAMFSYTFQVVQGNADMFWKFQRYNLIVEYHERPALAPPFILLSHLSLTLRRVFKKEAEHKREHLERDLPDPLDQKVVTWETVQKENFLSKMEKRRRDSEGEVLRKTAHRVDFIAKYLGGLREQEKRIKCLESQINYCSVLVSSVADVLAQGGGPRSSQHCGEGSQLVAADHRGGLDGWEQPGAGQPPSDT
Kind of series: Agonist activity at human TRPM5 expressed in CHO-K1 cells maintained at 80 mV final holding potential by syncroPatch assay. In kind it is cell-based. In short, it runs like this: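 SyncroPatch 384 whole-cell recording at rt on CHO-K1 cells stably expressing human or mouse TRPM5. Intracellular solution had 2 mM Na-ATP and 5 μM free Ca2+. Cumulative doses 0.03–31.6 μM in 0.5% DMSO, 150 s each after 180 s vehicle. Current measured at the end of the +80 mV step, normalized to vehicle; pEC50 is the mean of ≥2 independent experiments.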
In general terms: In patch-clamp work, channel activity is measured electrically.

A short description of series [2]: Intrinsic clearance in mouse liver microsomes assessed per mg protein incubated up to 30 mins in presence of NADPH by LC-MS/MS analysis. The note with it: […]. In kind it is ADME, Microsome.
Series [3] is described as follows: Intrinsic clearance in human liver microsomes assessed per mg protein incubated up to 30 mins in presence of NADPH by LC-MS/MS analysis. In kind it is ADME, Microsome. As to conditions: […]. (In general: Liver microsomes are vesicles of endoplasmic reticulum, rich in cytochrome P450 enzymes.)

Bounds are passed on as bounds.

`Cn1c(CNc2ccc(Cl)cc2)nc2ccccc21` had an EC50 in series [1] of more than 31.6 µM. The same measure, in the same setting: the same measure for `CN(Cc1ncc(Cl)n1C)c1ccc2cnsc2c1`: 0.0851 µM; for `Cn1c(Cl)cnc1CNc1ccc2[nH]cnc2c1`: more than 31.6 µM. `Clc1cnc(CNc2ccc3sncc3c2)[nH]1` had a concentration giving a half-maximal response (EC50) in series [1] of more than 31.6 µM. On to `Cn1c(Cl)cnc1CNc1ccc2ocnc2c1`, for which, in series [1], the EC50 is 16.2 µM. `Clc1cnc(CNc2ccc3sncc3n2)s1` gave an EC50 in series [1] of 1.17 µM. Further, the microsomal CLint in series [2] was 421 µL/min/mg; in series [3], 172 µL/min/mg.

For the molecule `Clc1cnc(CNc2cnc3sncc3c2)s1`, a half-maximal effect in series [1] (EC50) was put at 6.61 µM. In addition, the microsomal CLint worked out at 163 µL/min/mg in series [2] and 84 µL/min/mg in series [3]. In series [1], `CC(C)c1cnc(CNc2ccc3sncc3c2)s1` showed an EC50 of more than 31.6 µM. The molecule `CN(Cc1ncc(Cl)n1C)c1cc2sncc2cc1Cl` showed a concentration for a half-maximal effect (EC50) in series [1] of 0.309 µM. Still for that read-out and setting: as for `Cn1c(CNc2ccc3sncc3c2)nc(Cl)c1Cl`, the figure is more than 31.6 µM; as for `CCN(Cc1ncc(Cl)n1C)c1ccc2sncc2c1`, 0.468 µM. On the same count and under the same terms, the same measure for `CN(Cc1ncc(Cl)s1)c1cc2cnsc2cc1Cl`: 1.62 µM; for `Cc1nnc(CNc2ccc3sncc3c2)s1`: 19.1 µM.

In the case of `CC(C)(Nc1ccc2sncc2c1)c1ncc(Cl)s1`, in series [1], the half-maximal effective concentration (EC50) is more than 31.6 µM. The microsomal CLint was 250 µL/min/mg in series [2] and 173 µL/min/mg in series [3].

With `Cn1ccnc1CNc1ccc2sncc2c1`, the midpoint of the response in series [1], the EC50, lay at 5.13 µM.

Molecule `Cn1c(Cl)cnc1CNc1ccc2c(cnn2C)c1` had a half-maximal effective concentration (EC50) in series [1] of 5.25 µM.

Consider `Cn1ccnc1CNc1ccc(Cl)cc1OCCC(F)(F)F`, for which the midpoint of the response in series [1], the EC50, lay at 2.51 µM. Still for that read-out and setting: the same measure for `Cc1nc(CNc2ccc3sncc3c2)sc1C`: more than 31.6 µM. Turning to `Cc1cc(NCc2ncc(Cl)s2)cc2cnsc12`, the 50% effective concentration (EC50) in series [1] was more than 31.6 µM. Besides, the microsomal CLint in series [2] stood at 434 µL/min/mg; in series [3], 169 µL/min/mg.

In series [1], `Fc1cc(NCc2ncc(Cl)s2)cc2cnsc12` gave a concentration for a half-maximal effect (EC50) of 1.38 µM. Also, the microsomal CLint in series [2] stood at 612 µL/min/mg; in series [3], 202 µL/min/mg. Take `Cn1c(Cl)cnc1CNc1ccc2oncc2c1`: in series [1], the half-maximal effective concentration (EC50) was 3.02 µM. Same read-out and setting: as for `Fc1cc2cnsc2cc1NCc1ncc(Cl)s1`, the figure is 0.0288 µM.

On to `N#Cc1ccc(CNc2ccc3sncc3c2)s1`, for which the EC50 in series [1] is more than 31.6 µM.

Consider `Cn1c(Br)cnc1CNc1ccc2sncc2c1`, for which the EC50 in series [1] was 0.457 µM. On the same count and under the same terms, as for `Cc1cc2cnsc2cc1NCc1ncc(Cl)s1`, the figure is 0.0178 µM.

`Cn1c(Cl)cnc1CN(CC1CCCCC1)c1ccc2sncc2c1` showed an EC50 in series [1] of more than 31.6 µM.

As for `c1csc(CNc2ccc3sncc3c2)n1`, the EC50 in series [1] is 4.68 µM. In the case of `Cc1cc2cnsc2cc1NCc1ncc(Cl)n1C`, in series [1], a half-maximal effect (EC50) was put at 0.038 µM. Still for that read-out and setting: the same measure for `Cn1c(Cl)cnc1CNc1ccc2c(c1)nnn2C`: more than 31.6 µM. On to `Clc1cnc(CNc2cc3cnsc3cn2)s1`, for which a half-maximal effect in series [1] (EC50) was put at 0.468 µM. Also, the microsomal CLint in series [2] is 93 µL/min/mg; in series [3], 155 µL/min/mg. With `COc1ccc(N(C)Cc2ncc(Cl)n2C)cc1OC`, in series [1], the EC50 was more than 31.6 µM. The same measure, in the same setting: the same measure for `Cn1c(Cl)ccc1CNc1ccc2sncc2c1`: more than 31.6 µM. Same read-out and setting: as for `Clc1cnc(CNc2cccc3sncc23)s1`, the figure is more than 31.6 µM. Take `Cc1cc2sncc2cc1NCc1ncc(Cl)s1`: a half-maximal response in series [1] (EC50) required 0.0389 µM. Also, the figures for the microsomal CLint in series [2] and in series [3] were 148 µL/min/mg and 157 µL/min/mg, respectively. For `Clc1cnc(CNc2ccc3sncc3c2Cl)s1`, in that order: 1.58 µM, 258 µL/min/mg and 174 µL/min/mg. Taken in the same sequence, the figures for `Cc1cc2sncc2cc1N(C)Cc1ncc(Cl)s1` were 5.25 µM, 748 µL/min/mg and 562 µL/min/mg. In series [1], `CC(Nc1ccc2sncc2c1)c1ncc(Cl)s1` (configuration not stated) gave an EC50 of 7.59 µM. Molecule `Cn1c(Cl)cnc1CNc1cc2sncc2cc1F` gave a concentration for a half-maximal effect (EC50) in series [1] of 0.102 µM. Still for that read-out and setting: the same measure for `Cn1c(Cl)cnc1CN(CC1CC1)c1ccc2sncc2c1`: 0.158 µM; for `CN(Cc1ncc(Cl)s1)c1ccc2sncc2c1`: 0.447 µM. For the molecule `Cc1c(NCc2ncc(Cl)s2)ccc2sncc12`, a half-maximal effect in series [1] (EC50) was put at 1.74 µM. Also, the microsomal CLint in series [2] stood at 508 µL/min/mg; in series [3], 178 µL/min/mg. Regarding `Cn1c(Cl)cnc1CN(Cc1ccccc1)c1ccc2sncc2c1`, the EC50 in series [1] is more than 31.6 µM. In turn, `Cn1c(Cl)cnc1CNc1ccc2cnsc2c1` had an EC50 in series [1] of 0.295 µM.

Consider `Cc1cnc(CNc2ccc3sncc3c2)s1`, for which the EC50 in series [1] was 0.575 µM. Consider `Clc1cnc(COc2ccc3sncc3c2)s1`, for which the EC50 in series [1] was 0.832 µM. The microsomal CLint in series [2] turned out to be 763 µL/min/mg; in series [3], 157 µL/min/mg. Turning to `Cc1csc(CNc2ccc3sncc3c2)n1`, the EC50 in series [1] is more than 31.6 µM. The molecule `Cn1c(Cl)cnc1CNc1ccc2scnc2c1` showed an EC50 in series [1] of 13.5 µM. Still for that read-out and setting: as for `CN(Cc1ncc(Cl)s1)c1cc2cnsc2cc1F`, the figure is 2.82 µM; as for `O=C(Nc1ccc2sncc2c1)c1ncc(Cl)s1`, more than 31.6 µM; as for `CN(Cc1ncc(Cl)n1C)c1ccc2sncc2c1`, 0.158 µM. Take `Clc1cnc(CNc2cc3cnsc3cc2Cl)s1`: a half-maximal response in series [1] (EC50) required 0.0245 µM. In addition, the microsomal CLint is 527 µL/min/mg in series [2] and 149 µL/min/mg in series [3].

With `Cn1c(Cl)cnc1CN1CC(CO)Cc2cccc(F)c21` (configuration not stated), the EC50 in series [1] is 5.01 µM. In series [1], `Clc1cnc(CNc2cc(Cl)c3sncc3c2)s1` gave an EC50 of more than 31.6 µM. The results for the microsomal CLint in series [2] and in series [3] were 221 µL/min/mg and 150 µL/min/mg, respectively. With `Clc1ccc(CNc2ccc3sncc3c2)s1`, the EC50 in series [1] is 2.75 µM. Still for that read-out and setting: the same measure for `Clc1cnc(CNc2cccc3cnsc23)s1`: 1.45 µM.

In series [1], `Fc1c(NCc2ncc(Cl)s2)ccc2sncc12` had an EC50 of 0.933 µM. The microsomal CLint in series [2] amounted to 448 µL/min/mg; in series [3], 247 µL/min/mg. `c1ccc2sc(CNc3ccc4sncc4c3)nc2c1`: the EC50 in series [1] is more than 31.6 µM. Still for that read-out and setting: the same measure for `CC(C)N(Cc1ncc(Cl)n1C)c1ccc2sncc2c1`: 5.13 µM; for `CCN(Cc1ncc(Cl)n1C)c1ccc(Br)cc1`: 5.13 µM. Molecule `Fc1cc2sncc2cc1NCc1ncc(Cl)s1` had an EC50 in series [1] of 0.0977 µM. For the same molecule, the microsomal CLint turned out to be 312 µL/min/mg in series [2] and 142 µL/min/mg in series [3]. In series [1], `FC(F)(F)c1cnc(CNc2ccc3sncc3c2)s1` showed a concentration for a half-maximal effect (EC50) of 0.49 µM. On the same count and under the same terms, as for `CC(=O)N(Cc1ncc(Cl)n1C)c1ccc2sncc2c1`, the figure is more than 31.6 µM; as for `Cn1c(Cl)cnc1CNc1ccc2[nH]ncc2c1`, 6.03 µM; as for `Cn1nc(CNc2ccc3sncc3c2)cc1C(F)(F)F`, more than 31.6 µM.

In turn, `Cn1c(Cl)cnc1CNc1cc2sncc2cc1Cl` had an EC50 in series [1] of 0.0112 µM.

In turn, `Clc1snnc1CNc1ccc2sncc2c1` showed an EC50 in series [1] of 5.25 µM. With `Cn1c(Cl)cnc1CN1CCc2ccccc21`, it took 22.9 µM to reach a half-maximal effect in series [1] (EC50).

The term EC50 denotes the concentration needed to bring the measured effect to its halfway point. Higher therefore signals weaker potency.
